From ChEMBL document CHEMBL5316280, “Development of N-(1-Adamantyl)benzamides as Novel Anti-Inflammatory Multitarget Agents Acting as Dual Modulators of the Cannabinoid CB2 Receptor and Fatty Acid Amide Hydrolase” (J Med Chem, 2023)
Calls of active or inactive are those of the source. The calls are words filed in the database; no cut-off is given here.

Key:
Cannabinoid receptor 1 = Cannabinoid receptor 1 (Homo sapiens, UniProt P21554); assay: […] human CB1 receptor in CHO cells incubated for 15 mins by plate reader analysis relative to control; format: cell-based
Cannabinoid receptor 1, sequence (P21554 whole entry): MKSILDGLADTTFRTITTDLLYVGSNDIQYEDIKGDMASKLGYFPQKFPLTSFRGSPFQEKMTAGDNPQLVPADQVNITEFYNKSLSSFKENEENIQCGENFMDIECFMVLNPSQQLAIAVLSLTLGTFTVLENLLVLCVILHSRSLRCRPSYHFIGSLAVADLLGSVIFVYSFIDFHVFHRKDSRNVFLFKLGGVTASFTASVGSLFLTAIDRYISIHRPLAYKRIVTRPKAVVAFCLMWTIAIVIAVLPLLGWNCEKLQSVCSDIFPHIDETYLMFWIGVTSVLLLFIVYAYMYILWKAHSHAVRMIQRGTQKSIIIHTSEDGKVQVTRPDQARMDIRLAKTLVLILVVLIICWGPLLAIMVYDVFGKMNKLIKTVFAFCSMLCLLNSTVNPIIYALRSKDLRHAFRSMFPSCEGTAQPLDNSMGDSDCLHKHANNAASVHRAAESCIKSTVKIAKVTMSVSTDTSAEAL
In short: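 CHO-CB1 C3 cells (human CB1) were seeded at 8000 cells/well in medium with dialyzed FBS and preincubated 15 min at 37 °C. Compounds or the CP55940 control were added for 15 min at 37 °C, then forskolin 10 µM for 5 min. cAMP was read by HTRF after 1 h at room temperature (λex 320 nm, λem 620-665 nm).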

[1] = target: Cannabinoid receptor 2 (Mus musculus) (UniProt P47936); assay: Agonist activity at mouse CB2 receptor transfected in CHO-K1 cells assessed as beta2-arrestin recruitment incubated for 90 mins by luminescence based assay relative to control; format: functional, cell-based; conditions: filed as agonist
Cannabinoid receptor 2 (Mus musculus), sequence (P47936 whole entry): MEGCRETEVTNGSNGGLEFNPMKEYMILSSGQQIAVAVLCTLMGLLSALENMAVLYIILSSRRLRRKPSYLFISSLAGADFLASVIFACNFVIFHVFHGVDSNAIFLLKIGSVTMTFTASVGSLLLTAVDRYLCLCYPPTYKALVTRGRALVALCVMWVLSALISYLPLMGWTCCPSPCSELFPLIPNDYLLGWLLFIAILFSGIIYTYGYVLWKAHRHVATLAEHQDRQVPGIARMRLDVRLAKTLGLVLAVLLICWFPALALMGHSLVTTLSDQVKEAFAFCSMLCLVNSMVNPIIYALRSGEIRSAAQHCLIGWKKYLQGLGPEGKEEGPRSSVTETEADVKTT
In short: (§1)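 PathHunter eXpress kit using mouse CB2 receptor in CHO-K1 cells. Cells were seeded 48 h before the assay in kit medium. Compounds in cell plating reagent were incubated 90 min at 37 °C, 5% CO2. Working detection solution was then added for 60 min at room temperature to read β-arrestin recruitment.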

Cannabinoid receptor 2 [2] = target: Cannabinoid receptor 2 (Mus musculus, UniProt P47936); assay: Agonist activity at mouse CB2 receptor transfected in CHO-K1 cells assessed as beta2-arrestin recruitment incubated for 90 mins by luminescence based assay; format: functional, cell-based; in short: as §1
Cannabinoid receptor 2 (Mus musculus, UniProt P47936), sequence (P47936 whole entry): as above

Cannabinoid receptor 2 [3] = target: T1, Cannabinoid receptor 2 (Homo sapiens, UniProt P34972); assay: Displacement of [3H]CP55940 from recombinant human CB2 receptor expressed in HEK293 cell membrane incubated for 90 mins by beta scintillation counter method; format: cell membranes
T1 sequence (P34972 whole entry): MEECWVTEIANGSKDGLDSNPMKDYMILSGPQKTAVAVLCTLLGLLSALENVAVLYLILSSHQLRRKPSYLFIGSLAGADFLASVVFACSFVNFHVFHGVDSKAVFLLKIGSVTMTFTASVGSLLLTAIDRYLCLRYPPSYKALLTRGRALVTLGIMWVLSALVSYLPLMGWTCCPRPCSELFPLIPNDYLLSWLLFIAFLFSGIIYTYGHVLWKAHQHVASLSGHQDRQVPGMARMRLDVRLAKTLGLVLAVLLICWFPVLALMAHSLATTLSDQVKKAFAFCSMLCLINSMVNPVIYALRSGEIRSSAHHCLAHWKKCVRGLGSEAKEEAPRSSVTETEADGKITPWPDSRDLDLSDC
In short: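 HEK293 membranes stably expressing human CB2 (50 µg protein/well) competed with 0.2 nM [3H]-CP55,940 (final) against test compound at 10⁻¹²–10⁻⁵ M in Tris-HCl 50 mM, EGTA 2.5 mM, MgCl₂ 5 mM, 0.1% fatty-acid-free BSA, pH 7.4; 90 min at 30 °C. Nonspecific binding defined with 10 µM GW405833.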

[4] = target: T2, Fatty-acid amide hydrolase 1 (Homo sapiens, UniProt O00519); assay: Inhibition of recombinant human FAAH using AMC-AA as substrate preincubated for 10 mins followed by substrate addition measured after 2 hrs by fluorometric assay
T2 sequence (O00519 whole entry): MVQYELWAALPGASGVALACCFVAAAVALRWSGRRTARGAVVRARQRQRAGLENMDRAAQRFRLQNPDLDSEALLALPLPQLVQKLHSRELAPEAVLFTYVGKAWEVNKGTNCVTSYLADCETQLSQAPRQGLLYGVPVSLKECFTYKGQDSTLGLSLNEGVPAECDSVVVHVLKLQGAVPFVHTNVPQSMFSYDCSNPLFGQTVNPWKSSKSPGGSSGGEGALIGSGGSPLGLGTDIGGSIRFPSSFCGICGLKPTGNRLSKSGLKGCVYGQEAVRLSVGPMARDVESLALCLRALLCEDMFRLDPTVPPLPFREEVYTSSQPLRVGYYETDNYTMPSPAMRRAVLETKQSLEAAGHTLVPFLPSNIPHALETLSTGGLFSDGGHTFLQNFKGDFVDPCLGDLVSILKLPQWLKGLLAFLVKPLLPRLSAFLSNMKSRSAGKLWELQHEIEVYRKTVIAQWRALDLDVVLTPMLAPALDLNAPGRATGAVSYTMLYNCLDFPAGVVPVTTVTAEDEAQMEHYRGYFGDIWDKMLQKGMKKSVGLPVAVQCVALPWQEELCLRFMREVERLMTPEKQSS
In short: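 Human recombinant FAAH preincubated with inhibitor at various concentrations in Tris-HCl 125 mM, Na₂EDTA 1 mM, pH 9.0, 10 min at room temperature with shaking. AMC-AA substrate then added (1 µM final); fluorescence read every 30 s for 2 h at 37 °C (ex 340/em 450 nm). Percent inhibition from no-inhibitor controls and no-enzyme blanks; IC50 from at least three independent runs in triplicate.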

[5] = Metal chelating activity assessed as Fe2+-compound complex formation incubated for 15 mins by Ferrozine based assay
In short: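 FeSO₄ (25 µM) in water incubated with or without test compound (100 µM, DMSO) for 15 min at room temperature, 300 µL final. Ferrozine then added (1 mM final), shaken 15 min at room temperature. Absorbance of the ferrozine–Fe(II) magenta complex read at 562 nm; chelation seen as reduced complex formation.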

THP-1 [6] = assay: Antiinflammatory activity in human THP-1 macrophages assessed as increase in IL-10 level incubated for 24 hrs by ELISA based qRT-PCR analysis; format: functional, cell-based
In short: (§2)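 THP-1 cells were seeded at 1 x 10⁵ cells/ml for 48 h. For macrophages, cells were differentiated with 0.01 µM PMA for 48 h; monocytes received no PMA. Cells were then given 24 h with or without 10 µg/ml LPS, plus ligands alone or with the CB2R inverse agonist JTE907 (10 µM). Cytokines were measured in 5 µL supernatant (from 1 x 10⁴ cells) by ProQuantum immunoassay, read as pg/ml from kit titration curves; n=3.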

THP-1 [7] = assay: Antiinflammatory activity in LPS-activated human THP-1 monocytes assessed as decrease in IL-6 level incubated for 24 hrs by ELISA based qRT-PCR analysis; format: functional, cell-based; in short: as §2
THP-1 [8] = assay: Antiinflammatory activity in human THP-1 macrophages assessed as decrease in IL-6 level incubated for 24 hrs by ELISA based qRT-PCR analysis; format: functional, cell-based; in short: as §2
Cannabinoid receptor 2 [9] = target: T1, Cannabinoid receptor 2; assay: Agonist activity at human CB2 receptor overexpressed in CHO-K1 cells assessed as cAMP level incubated for 30 mins by luminescence based assay; format: functional, cell-based
In short: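 CHO-K1 cells overexpressing human CB2R were plated at 30 000 cells/well and held overnight at 37 °C, 5% CO2. Test samples were added as dose–response solutions with NKH-477 to stimulate adenylate cyclase, then incubated 30 min at 37 °C. cAMP was detected by luminescence after cell lysis. Values were normalized to NKH-477 alone as 100% response. Three independent experiments were run in triplicate.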

Structure (SMILES) | Ki (Cannabinoid receptor 2 [3]) [µM] | IC50 [4] [µM] | Activity [5] | other results
CCCCCCC(C)(C)c1ccc([C@H]2C[C@@H](O)CC[C@@H]2CCCO)c(O)c1 | – | – | – | Emax (Cannabinoid receptor 1): 100%; Emax [1]: 100%; EC50 (Cannabinoid receptor 2 [2]): 0.0004 µM
COc1ccc(C(=O)NC23CC4CC(CC(C4)C2)C3)cc1OC | 3 | > 50 | Active | –
COc1cc(Br)cc(C(=O)NC23CC4CC(CC(C4)C2)C3)c1OCc1ccccc1 | 3.2 | 8.8 | Active | –
O=C(NC1CCCCC1)c1cn(CCN2CCOCC2)c2cc(Cl)ccc2c1=O | – | – | – | Activity (THP-1 [6]): inactive; Activity (THP-1 [7]): inactive; Activity (THP-1 [8]): inactive
COc1ccccc1C(=O)NC12CC3CC(CC(C3)C1)C2 | 0.387 | 48.5 | Active | –
COc1cccc(C(=O)NC23CC4CC(CC(C4)C2)C3)c1OC | 0.0876 | > 50 | Active | –
COc1cc(Br)cc(C(=O)NC23CC4CC(CC(C4)C2)C3)c1OC | 0.139 | 44.6 | Active | –
COc1cccc(C(=O)NC23CC4CC(CC(C4)C2)C3)c1O | 0.153 | > 50 | Active | –
CCCC(C)(C)c1ccc2c(c1)OC(C)(C)[C@@H]1CC=C(C)C[C@@H]21 | – | – | – | EC50 (Cannabinoid receptor 2 [9]): 0.169 µM
O=C(NC12CC3CC(CC(C3)C1)C2)c1ccccc1O | – | > 50 | Active | –
COc1cccc(C(=O)NC23CC4CC(CC(C4)C2)C3)c1 | 0.51 | 32.3 | Active | –
COc1ccc(C(=O)NC23CC4CC(CC(C4)C2)C3)cc1 | 2.45 | > 50 | Active | –
O=C(NC12CC3CC(CC(C3)C1)C2)c1cccc(OCc2ccccc2)c1 | 0.313 | 24.1 | Active | –
COc1cc(Br)cc(C(=O)NC23CC4CC(CC(C4)C2)C3)c1O | – | 38.4 | Active | –
O=C(NC12CC3CC(CC(C3)C1)C2)c1ccc(O)cc1 | 1.06 | > 50 | Active | –
O=C(NC12CC3CC(CC(C3)C1)C2)c1ccc(OCc2ccccc2)cc1 | 3.85 | 19.5 | Active | –
O=C(NC12CC3CC(CC(C3)C1)C2)c1cccc(O)c1 | – | 25.6 | Active | –
O=C(NC12CC3CC(CC(C3)C1)C2)c1ccccc1 | – | 23.4 | Active | –
